Data published in paper PMC4198695 (Neoplasia (New York, N.Y.), 2014).

Key:
U87 cells = test: Clonogenic proliferation assay, U87; assay type: cell-based, human; conditions: U87, 10 μM for 24 h, then 14 days drug-free
Outline: (§1)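 Cells were seeded in 6-well plates in 6 replicates: U87 at 5 × 10^2 cells/well, U251 at 1 × 10^3 cells/well. After 24 h at 37 °C they were exposed to 10 μM test compound or drug-free medium for 24 h. Cells were then PBS-washed and grown 14 days drug-free, stained with 0.5% crystal violet for 30 min, and colonies counted. Survival was normalized to drug-free control.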

[1] = humans, twice daily; cited from earlier work
U251 glioblastoma cells = test: MTT toxicity assay, U251; assay type: cell-based; conditions: Homo sapiens, U-251, 168 h, read-out: IC50 (MTT assay), U251, 7 days incubation
Outline: (§2)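 U87 (2.5 × 10^3) or U251 (5 × 10^3) cells per well were incubated 24 h at 37 °C. Medium was then replaced with test compound at 100, 33, 10, 3.3, 1, 0.3, 0.1 and 0.03 μM, in triplicate, for 7 days at 37 °C. Cells received 10% MTT in medium for 4 h, then solubilization solution. Absorbance was read at 570 nm with 690 nm background, and percent survival calculated versus control wells.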

U87 glioblastoma cells = test: MTT toxicity assay, U87; assay type: cell-based; conditions: Homo sapiens, 168 h, read-out: IC50 (MTT assay), U87, 7 days incubation
Outline: as §2

U251 cells = test: Clonogenic proliferation assay, U251; assay type: cell-based, human; conditions: U251, 10 μM for 24 h, then 14 days drug-free
Outline: as §1

In the case of `O=C(c1cc(Cc2n[nH]c(=O)c3ccccc23)ccc1F)N1CCN(C(=O)C2CC2)CC1` [Olaparib, 4-[3-(4-cyclopropanecarbonylpiperazine-1-carbonyl)-4-fluorobenzyl]-2H-phthalazin-1-one], the “decrease in number of surviving colonies” value (U87 cells) is listed as 20-30%, the maximum tolerated dose [1] is listed as 400 mg and the IC50 (U251 glioblastoma cells) is listed as 5.5 ± 1.2 µM. For the same compound, the IC50 (U87 glioblastoma cells) was 23.8 ± 1.3 µM and the “cell survival rate normalized to control” value (U251 cells) was 46.9%.
